This note sets out measurements from ChEMBL document CHEMBL1148591, “Isothiazolopyridones: synthesis, structure, and biological activity of a new class of antibacterial agents” (J Med Chem, 2006).

The subject of assay [1] is Staphylococcus aureus. In words: Antibacterial activity against Staphylococcus aureus ATCC 29213. In kind it is functional.
For assay [2], the target named is DNA topoisomerase 4 subunit A (Staphylococcus aureus, UniProt P0C1U9). In words: Inhibition of topoisomerase 4 decatenation in Staphylococcus aureus ATCC 29213.
Assay [3] deals with DNA topoisomerase II (Homo sapiens) (UniProt P11388+Q02880). In words: Activity against human topoisomerase 2. In kind it is protein assay. The gist of the method:
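Human topoisomerase II DNA cleavage assay. The read-out is EC₂, the drug concentration that enhances enzyme-mediated cleavage of double-stranded DNA 2-fold.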

Assay [4] deals with Escherichia coli. As to the kind of experiment: Antibacterial activity against Escherichia coli ATCC 25922. In kind it is functional.
For assay [5], the target named is DNA gyrase (Staphylococcus aureus) (UniProt P0A0K8+P20831). In words: Inhibition of DNA gyrase supercoiling in Staphylococcus aureus ATCC 29213. In kind it is protein-complex assay.
The target of assay [6] is DNA gyrase (Escherichia coli, UniProt P0AES4+P0AES6). As to the kind of experiment: Inhibition of DNA gyrase supercoiling in Escherichia coli ATCC 25922. In kind it is protein-complex assay.

Values after ≈ are worked out from the molar mass of the structure shown. Active and inactive are the calls of the source. The rule behind the calls is not given here.

Sequence of DNA topoisomerase 4 subunit A (P0C1U9 whole entry): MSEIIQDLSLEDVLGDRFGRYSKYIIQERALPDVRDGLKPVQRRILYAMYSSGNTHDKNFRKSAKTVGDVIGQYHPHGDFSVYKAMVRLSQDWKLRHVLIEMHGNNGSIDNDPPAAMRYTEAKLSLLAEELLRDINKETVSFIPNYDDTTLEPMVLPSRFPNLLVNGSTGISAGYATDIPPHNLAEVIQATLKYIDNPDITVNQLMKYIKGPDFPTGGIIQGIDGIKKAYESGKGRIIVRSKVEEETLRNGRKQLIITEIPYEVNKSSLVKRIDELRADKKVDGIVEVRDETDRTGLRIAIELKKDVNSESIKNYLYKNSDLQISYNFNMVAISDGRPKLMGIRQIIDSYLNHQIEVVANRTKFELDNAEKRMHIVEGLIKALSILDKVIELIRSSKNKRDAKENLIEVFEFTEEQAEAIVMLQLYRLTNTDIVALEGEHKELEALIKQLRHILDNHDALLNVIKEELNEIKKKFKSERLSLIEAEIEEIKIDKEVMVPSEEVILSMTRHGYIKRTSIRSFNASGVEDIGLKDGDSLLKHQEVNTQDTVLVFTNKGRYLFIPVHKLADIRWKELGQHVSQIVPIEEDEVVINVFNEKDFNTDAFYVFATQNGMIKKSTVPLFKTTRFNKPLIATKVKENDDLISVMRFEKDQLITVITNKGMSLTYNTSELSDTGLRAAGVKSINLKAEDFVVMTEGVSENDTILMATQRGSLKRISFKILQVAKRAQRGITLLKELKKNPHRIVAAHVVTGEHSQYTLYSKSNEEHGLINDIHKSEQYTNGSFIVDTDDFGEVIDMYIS
Sequence of DNA gyrase (Staphylococcus aureus) (P0A0K8 2-644 limits assumed): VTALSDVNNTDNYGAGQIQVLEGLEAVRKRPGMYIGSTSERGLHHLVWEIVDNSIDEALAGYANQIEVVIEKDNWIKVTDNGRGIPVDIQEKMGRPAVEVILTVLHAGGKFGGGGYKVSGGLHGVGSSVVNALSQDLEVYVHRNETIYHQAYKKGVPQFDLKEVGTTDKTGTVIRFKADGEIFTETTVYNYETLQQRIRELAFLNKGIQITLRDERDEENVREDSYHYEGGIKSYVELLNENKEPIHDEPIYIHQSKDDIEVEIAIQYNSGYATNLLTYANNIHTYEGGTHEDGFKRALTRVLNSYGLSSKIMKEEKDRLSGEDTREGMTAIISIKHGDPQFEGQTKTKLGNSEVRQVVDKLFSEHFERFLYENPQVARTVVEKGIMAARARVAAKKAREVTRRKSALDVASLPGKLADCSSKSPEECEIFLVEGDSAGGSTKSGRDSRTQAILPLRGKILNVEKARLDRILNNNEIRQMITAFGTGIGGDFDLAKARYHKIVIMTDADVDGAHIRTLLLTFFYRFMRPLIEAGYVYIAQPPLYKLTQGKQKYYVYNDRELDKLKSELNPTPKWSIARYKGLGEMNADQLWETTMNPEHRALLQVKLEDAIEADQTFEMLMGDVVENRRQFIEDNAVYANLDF
Sequence of DNA gyrase (Staphylococcus aureus) (P20831 whole entry partner): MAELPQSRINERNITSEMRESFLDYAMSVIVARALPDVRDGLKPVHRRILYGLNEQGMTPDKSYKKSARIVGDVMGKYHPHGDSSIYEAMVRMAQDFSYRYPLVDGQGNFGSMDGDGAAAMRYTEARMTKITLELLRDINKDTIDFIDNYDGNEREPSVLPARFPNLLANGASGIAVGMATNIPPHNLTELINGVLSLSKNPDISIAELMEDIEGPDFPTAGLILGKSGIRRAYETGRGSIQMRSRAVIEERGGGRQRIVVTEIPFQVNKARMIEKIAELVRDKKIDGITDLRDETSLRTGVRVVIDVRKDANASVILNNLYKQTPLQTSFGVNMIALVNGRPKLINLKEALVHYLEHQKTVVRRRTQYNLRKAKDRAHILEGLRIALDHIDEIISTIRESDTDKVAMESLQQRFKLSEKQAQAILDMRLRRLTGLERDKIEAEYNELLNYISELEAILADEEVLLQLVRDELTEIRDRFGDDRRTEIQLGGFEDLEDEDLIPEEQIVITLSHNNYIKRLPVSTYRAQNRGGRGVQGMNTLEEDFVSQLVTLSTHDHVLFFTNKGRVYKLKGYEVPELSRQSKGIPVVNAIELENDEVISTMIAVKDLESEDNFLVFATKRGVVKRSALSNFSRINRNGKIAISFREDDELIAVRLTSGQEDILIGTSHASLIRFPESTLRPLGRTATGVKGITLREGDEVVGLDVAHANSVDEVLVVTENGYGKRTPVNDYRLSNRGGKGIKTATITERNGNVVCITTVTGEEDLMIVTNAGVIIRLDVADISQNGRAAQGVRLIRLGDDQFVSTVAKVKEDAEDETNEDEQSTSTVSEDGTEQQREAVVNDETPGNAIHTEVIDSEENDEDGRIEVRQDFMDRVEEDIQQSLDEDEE

The MIC is the least concentration at which growth counts as inhibited. Higher therefore signals weaker potency. `O=C(O)c1cn(C2CC2)c2cc(N3CCNCC3)c(F)cc2c1=O` [CIPROFLOXACIN] gave an MIC in assay [1] of 0.25 µg/mL (≈ 0.754 µM).
The term IC50 denotes the midpoint of a concentration-inhibition curve. For the molecule `CCc1c2s[nH]c(=O)c2c(=O)n2ccc(-c3ccncc3)cc12`, the results for the IC50 in assay [2] and in assay [6] were 8.1 µM and 0.4 µM, respectively. For the same molecule, the result in assay [3] and in assay [5] was inactive. Further, the minimal inhibitory concentration (MIC) was 0.25 µg/mL (≈ 0.773 µM) in assay [4] and 0.125 µg/mL (≈ 0.387 µM) in assay [1].
For the molecule `CCc1c2s[nH]c(=O)c2c(=O)n2ccc(N3CCNCC3)cc12`, the IC50 was found to be 37 µM in assay [2] and 14 µM in assay [6]. In addition, the outcome in assay [3] and in assay [5] was inactive. In addition, the values for the MIC in assay [4] and in assay [1] were 4 µg/mL (≈ 12.1 µM) and 16 µg/mL (≈ 48.4 µM), respectively.
As for `CCn1cc(C(=O)O)c(=O)c2cc(F)c(N3CCNCC3)cc21` [NORFLOXACIN], the MIC worked out at 0.06 µg/mL (≈ 0.188 µM) in assay [4] and 0.5 µg/mL (≈ 1.57 µM) in assay [1].
As to `CCc1c2s[nH]c(=O)c2c(=O)n2ccc(-c3cc(C)nc(C)c3)cc12`, the IC50 was 6.3 µM in assay [2] and 0.2 µM in assay [6]. Moreover, the result in assay [3] and in assay [5] was inactive. The MIC in assay [4] amounted to 1 µg/mL (≈ 2.85 µM); in assay [1], 0.125 µg/mL (≈ 0.356 µM).
In the case of `CCc1c2s[nH]c(=O)c2c(=O)n2ccc(N3CCC(N(C)C)C3)cc12` (racemic), the results for the IC50 in assay [2] and in assay [6] were 79 µM and 24 µM, respectively. In addition, the result in assay [3] and in assay [5] was inactive. Moreover, the values for the MIC in assay [4] and in assay [1] were 4 µg/mL (≈ 11.2 µM) and 8 µg/mL (≈ 22.3 µM), respectively.
